Screens: PubChem, several laboratories
An excerpt weighted towards active compounds, which were near 8.2% of everything screened.
RORA act = activators of orphan receptor RORA, primary screen, cell-based, luminescence; Nuclear receptor ROR-alpha (Homo sapiens), P35398; CHO-K1 Gal4-RORA LBD luciferase reporter; percent increase over mock-subtracted basal signal; activation, % at 10 µM; 65,000 compounds, 1.5% hits; AID 560, 2006;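 active = activation above the mean of all tested compounds plus 3 SD, cut at about 49% in these data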;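 note: 0% = DMSO-treated RORA cells and 100% = added signal equal to DMSO minus mock-transfected cells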
D1 mod = D1 CRE-luciferase signal change, two-sided – cell-based, HEK293 D1, dopamine EC30, D1 allosteric modulator project, primary screen | D(1A) dopamine receptor (Homo sapiens), P21728 | dopamine EC30 potentiation; actives deviate in either direction | B-score at 10 µM | 58,000 compounds, 5.9% hits | AID 641, 2007;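 active = luminescence count or its row- and column-corrected plate score outside the 99.7% band of the plate's sample wells, on either side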
M1 agonist = M1 muscarinic receptor agonists, primary screen, CHO-M1 cells, Fluo-4 calcium, agonist mode | Muscarinic acetylcholine receptor M1 | Fluo-4 calcium fluorescence; hits give high values | B-score at 10 µM | 64,000 compounds, 3% hits;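 active = fluorescence rise, raw or as B-score row- and column-corrected plate score, outside the 99.7% band of its plate's samples, either direction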
SF1 activator = activators of human SF-1, primary screen, cell-based, CHO-K1, Gal4-SF-1 LBD, luciferase luminescence; Steroidogenic factor 1 (Homo sapiens), Q13285; CHO-K1 Gal4-SF-1 LBD luciferase reporter; % increase over DMSO SF-1-specific signal; activation, % at 10 µM; 65,000 compounds, 1.9% hits; AID 522, 2006;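 active = activation above the mean activation of all tested compounds plus 3 SD, cut at about 50% in these data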
Target sequence (Q13285 whole entry, looked up, the tested form may be a part): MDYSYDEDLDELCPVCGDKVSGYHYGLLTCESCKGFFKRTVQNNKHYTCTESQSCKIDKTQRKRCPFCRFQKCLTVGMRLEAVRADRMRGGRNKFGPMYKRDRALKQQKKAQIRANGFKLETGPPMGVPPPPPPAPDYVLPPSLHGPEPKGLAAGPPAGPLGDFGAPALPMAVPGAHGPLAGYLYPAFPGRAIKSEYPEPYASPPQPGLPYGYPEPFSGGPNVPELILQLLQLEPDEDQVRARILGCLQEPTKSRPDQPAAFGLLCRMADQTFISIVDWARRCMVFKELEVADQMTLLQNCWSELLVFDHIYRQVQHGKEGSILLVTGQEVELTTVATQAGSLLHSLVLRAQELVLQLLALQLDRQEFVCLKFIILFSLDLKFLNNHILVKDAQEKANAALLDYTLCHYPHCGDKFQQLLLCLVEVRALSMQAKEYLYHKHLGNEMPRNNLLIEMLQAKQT
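System: CHO-K1 cells with Gal4–hSF-1 LBD chimera plus Gal4-driven luciferase; quantity: 4,000 CHO-K1 cells per well; compound: one dose, 10 µM compound, 1% DMSO; times: 20 h compound treatment, 37 °C; measured by: SteadyLite luciferase luminescence; read-out: percent activation versus DMSO; benchmarks: DMSO and mock-transfected background; replicates: one test per compound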
M1 antag = antagonists of rat M1 muscarinic receptor; CHO-M1 cells, Fluo-4 calcium, ACh EC80 antagonist mode; hits give low values; B-score at 10 µM; 64,000 compounds, 3.4% hits; AID 628, 2007;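 active = calcium fluorescence response, raw or row-and-column corrected B-score, differing from the plate sample mean either way at a set confidence level, mostly lower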
HePTP inh = inhibitors of human HePTP phosphatase, primary screen, biochemical, absorbance, leukemia target; recombinant HePTP phosphatase activity, OD absorbance; inhibition, % at 20 µM; 110,000 compounds, 0.64% hits; in the data active = inhibition above about 50%;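 note: plate controls were vehicle for no effect and reference inhibitor for full effect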
* hit, by the source's call; / = not tested or not shown.

SMILES	RORA act	D1 mod	M1 agonist	SF1 activator	M1 antag	HePTP inh
O=C(CSc1ncn[nH]1)Nc1nc(-c2ccccc2)ns1	38	0.014	-0.73	55*	-0.81	3
O=C(NCc1cccs1)c1noc2c1CCCC2	55*	0.11	-0.22	4	-0.39	6
Cc1ccc(-n2nc3cc(C)c(NC(=O)Cc4ccccc4)cc3n2)cc1	/	/	/	/	/	63*
COC(=O)c1ccc(NC(=O)c2cccc(OC)c2)cc1	49*	0.72	0.25	11	0.019	-4
O=S(=O)(c1ccccc1)c1cccc(S(=O)(=O)N2CCCCC2)c1	9	-0.13	/	0	/	4
O=C(c1ccco1)N1CCN(C(=O)c2cccc3c2C(=O)N(Cc2cccnc2)C3)CC1	-1	-0.41	0.52	-10	0.28	-7
CCOc1ccc(-n2c(-c3ccco3)n[nH]c2=S)cc1	-7	-0.027	0.14	7	-0.52	-14
Cc1ccccc1SCC(=O)NC1CCOC1=O (stereo not given)	-10	-0.078	0.08	-4	-1.7	5
CN(C)c1ccnc(NCc2ccccc2)c1C#N	12	1.2	0.38	2	-0.048	5
Cc1c(-c2ccc(Cl)cc2Cl)nc2ccccc2c1C(=O)NCc1ccc2c(c1)OCO2	/	/	/	/	/	103*
Cc1ccc(/C=C2\C(=O)NC(=S)N(c3ccc(Br)cc3C)C2=O)o1	/	/	/	/	/	87*
Cc1cccc(/N=C/c2c(O)[nH]c3ccccc23)n1	86*	0.94	-0.3	103*	-0.46	1
COc1ccccc1C(=O)Nc1ccc(N2CCN(S(C)(=O)=O)CC2)cc1	41	-0.22	-0.027	34	0.95	2
Cc1nc(C(C)(C)O)n(-c2ccccc2)n1	-21	-1.4	-0.97	-2	-1.1	-5
CC(O)c1nc2ccccc2n1Cc1nnc(-c2ccc(Cl)cc2)o1 (stereo not given)	11	-4.6*	-1	18	0.077	-2
CCS(=O)(=O)Nc1cc(-c2nc3cccnc3s2)ccc1C	32	2.1	0.64	71*	0.14	5
O=C(NCCCN1CCN(c2ccccc2)CC1)Nc1ccccc1C(F)(F)F	-10	-2.7*	-0.93	2	-0.69	6
O=C1NC(=Nc2cccnc2)S/C1=C\c1cccc(F)c1	/	/	/	/	/	66*
Cc1cc(C(=O)Nc2sc3c(c2C#N)CCC(C)C3)cs1 (stereo not given)	91*	-0.48	-0.67	33	0.067	7
O=C(NCCc1ccccc1)NC1CCCCC1	31	-2.5*	-0.27	28	0.16	5
O=C(Nc1nc2c(s1)CCCC2)c1ccc(Br)s1	9	-4.4*	0.12	25	-1.1	4
Cc1cccc(Cn2cnc3c(nnn3Cc3ccc(F)cc3)c2=O)c1	14	1.5	-0.028	6	-0.35	0
CCOc1ccc(NC(=O)CN(c2cc(Cl)cc(Cl)c2)S(C)(=O)=O)cc1	/	/	/	/	/	0
COC(=O)C1=C(C)OC(N)=C(C#N)C1c1c(C)nn(-c2ccccc2)c1Cl (stereo not given)	4	-0.35	-0.41	-4	-0.11	-8
O=S(=O)(c1cccc2nsnc12)N1CCc2ccccc2C1	5	1.3	-0.07	-4	0.11	-2
SMILES	RORA act	D1 mod	M1 agonist	SF1 activator	M1 antag	HePTP inh
O=C(Nc1nccs1)c1ccc(COc2ccccc2Br)o1	21	-0.79	-0.34	60*	-0.31	5
CN(C)c1cccc(C(=O)NC2CCCCCC2)c1	26	-0.066	1.1	75*	0.42	9
COc1cccc(/C=N/NC(=O)CCNc2n[nH]c(=O)[nH]c2=O)c1OC	/	/	/	/	/	-16
CCn1c(Cn2nnc(-c3ccccc3)n2)nnc1SCC(=O)Nc1cccc(C(C)=O)c1	3	-0.6	-0.2	-5	-0.68	7
CCC(C(=O)Nc1ccc(OC)cc1OC)c1ccccc1 (stereo not given)	/	/	/	/	/	104*
CCN1CCN(CC(O)COc2ccc(C(C)=O)cc2)CC1 (stereo not given)	-27	0.32	-1.4	-9	-0.0022	-5
Cc1cccc(NC(=O)CSc2nccn2C)c1	/	/	/	/	/	-26
